Among the data in the RNAGym collection of RNA variant scans (doi:10.1126/science.aae0568) are yeast fitness values, retold here.

Fewer inactive variants are shown than the library holds.

First the molecules themselves.
B1: tRNA (parent)
chain: GUUCCGUUGGCGUAAUGGUAACGCGUCUCCCUCCUAAGGAGAAGACUGCGGGUUCGAGUCCCGUACGGAACG

The variants in the data set derive from B1. Kind of data set: yeast fitness relative to wild type (ratio to wild type); higher = fitter; tRNA-Arg(CCU), competitive growth, 37 C, YPD. A digest of the protocol: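 For this measurement, the tRNA-Arg(CCU) gene was varied by chemical synthesis at a 3% per-site mutation rate across 69 sites, and each variant was placed at the native genomic locus in Saccharomyces cerevisiae. The pooled strains went through a 24-hour competition in YPD at 37°C in six parallel replicates, with amplicons from start and end populations read by 100-nucleotide paired-end sequencing. Darwinian fitness relative to wild type followed from the change in each genotype's frequency. Genotypes needed ≥ 100 starting reads, and estimates < 0.5 were set to 0.5.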
On to GUUCCGAUGGCGUAAUGGUAACGCGUCUCCCUCCUAAGGAGAGGACUGCGCGUUCGAGUCCCGUACGGAACG [U7A A43G G51C], for which the yeast fitness is 0.537.
For GUUCCGAUGGAGUAAUGGUACCGCGUCUUCCUCCUAAGGAGAAGACUGUGGGUUCAAGUCCCGUACGGAACG [U7A C11A A21C C29U C49U G56A], the yeast fitness was at most 0.5.
As for GUUCCGAUGGCGUAAUGGUAACGGGUCUCCCUUCUAAGGACAAGACUGCGGGUUCGAGUCCCGUACGGAACG [U7A C24G C33U G41C], the yeast fitness is at most 0.5.
Regarding GUUCCGAUGGCGUAAUGGUAACGCGUCUCCCUCCUAAGGAGAAGACUGCGGGUUCGAGUCCCGUCCGGCACG [U7A A65C A69C], the yeast fitness is at most 0.5.
GUUCCGAUGGCGUAAUGGUAACGCGUCUCCCUCCUAAGGAGAUGACUGCGGCUUCGAGUCCCGUACGGAACG [U7A A43U G52C]: the yeast fitness was at most 0.5.
As for GUUCCGAUGGCGUAAUGGUAAGGGGUCCCCCUCCUAAGGAGAAGACUGCGGGUUCAAGUCCCGUUCGGAACG [U7A C22G C24G U28C G56A A65U], the yeast fitness was at most 0.5.
Regarding GUUCCGAUGGCGUAAUGGUAACGCGUCUCCCUCCUAAGGAGGAGAGUGCGGGUUCGAGUCCCGUCCGGAACG [U7A A42G C46G A65C], the yeast fitness was found to be 0.66.
As for GUUCCGAUGGCGUAAUGGUAACGCGUCUCCCUCCUAGGGGGAGGACUGCGGCUUCGAGGCCCGUAUGGUACG [U7A A37G A40G A43G G52C U59G C66U A69U], the yeast fitness was at most 0.5.
For the variant GUUCCGAUGGCGUAAUGGUAACGCGUCUCCCUCCUAAGGAGAAGCCUGCGGGUUCGAGUCCCGUACGAAACG [U7A A45C G68A], the yeast fitness was at most 0.5.
Take GUUCCGAUGGCGUAAUGGUAACGCGUCUCCCUCCUAAGGAGAAGGCUGCGGGUUCGAGUCACGUACGGAGCG [U7A A45G C61A A70G]: the yeast fitness is at most 0.5.
With GUUCCGAUGGCGUAAUGGUAACGCGUCUCCCUCCUAAGGAGCAGACAGCGGGUUCGAGUCCCCUACGGCACG [U7A A42C U47A G63C A69C], the yeast fitness is at most 0.5.
As for GUUCCGAUGGCGUAAUGGUAACGUGUCUCCCUACUAAGGAGAAGACUGCAGGUUCGAGUCCCGUCCGGAACG [U7A C24U C33A G50A A65C], the figure is at most 0.5; as for GUUCCGAUGGUGUAAUGGUAAUGCGUCUCCCUCCUAACGAGAAGACUGCGGGUUCGAGUCCCGUACGGAACG [U7A C11U C22U G38C], at most 0.5; as for GUUCCGAUGGCGUAAUGGUAACGCGUCUCCCUCCUAAGGAGAAGACUGCGGGUUCGAGUCCCGUACGGAUCG [U7A A70U], 0.689.
GUUCCGAUGGCGUAAUGGUAACGCGUCUCCCUCCUAAGGAGAAGACUGCGGGUUCGAGUCCCGUACGGAGCG [U7A A70G]: the yeast fitness came out at 0.829.
Regarding GUUCCGAUGGCGUAAUGGUAACGUGUCUCCCUCCUAAGGAGAAGACUGCGGGUCCGAGUCCCGUACGGUACG [U7A C24U U54C A69U], the yeast fitness was at most 0.5.
Take GUUCCGAUGGUGUAGUGGUAACGCGUCUCCCUCCUAAGGAGAAGACUGCGGGUUCGAGUCCCGUCCGGAACG [U7A C11U A15G A65C]: the yeast fitness is at most 0.5.
Regarding GUUCCGAUGGCGUAAUGGUAACGUGUCUCCCUACUAAGGAGAAGACUGCGGGUUCGAGUCCCGUUCGGAACG [U7A C24U C33A A65U], the yeast fitness was determined as 0.58.
Regarding GUUCCGAUGGCGUAAUGGUAACGCGUCUCCCUCCUUAGGAGAAGACUGCGGGUUUGAGUCCCGUUCGGAACG [U7A A36U C55U A65U], the yeast fitness was 0.555.
In the case of GUUCCGAUGGGGUAAUGGUAACGCGUUUCCCUCCUACGGAGAAGACUGCGCGUUCGAGUCCCGUACGGAACG [U7A C11G C27U A37C G51C], the yeast fitness is at most 0.5.
Consider GUUCCGAUGGCGUAAUGGUAAUGCGCCUCCCUCCUAAGGGGAUGACUGAGGGUUCGAGUCCCGUACGGAACG [U7A C22U U26C A40G A43U C49A], for which the yeast fitness was at most 0.5.
In the case of GUUCCGAUGGCGUAAUGGUAACGCGUCUCCCUCCUAGGGGGAGGACUGCGGCUUCGAGGCCCGUACGGAACG [U7A A37G A40G A43G G52C U59G], the yeast fitness is 0.556.
Consider GUUCCGAUGGGGUAAUGGUAACGCGUCGCCCACCUAACGAGAAGACUGCGGGUUCGAGUCCCGUACGGAACG [U7A C11G U28G U32A G38C], for which the yeast fitness was at most 0.5.
Consider GUUCCGAUGGCGUAAUGGUAAGGCGUCUCCCUCCUAACGAGAAGACUGCGGGUUCGAGUUCCGUACGGAACG [U7A C22G G38C C60U], for which the yeast fitness was at most 0.5.
With GUUCCGAUGGCGUAAUGGUAACGGGUCUGUCUCCUAAGGCGAAGACUGCGGGUUCGAGUCCCGUACGCAACG [U7A C24G C29G C30U A40C G68C], the yeast fitness is 0.663.
As for GUUCCGAUGGCGUAAUGGUAACGCGUCUCCCUCCUACGGAGACGACUGCGGGUUCGAGUCCCGUGCGGAACG [U7A A37C A43C A65G], the figure is at most 0.5.
GUUCCGAUGGCGUAAUGGUAACGCGUCUCCCUCCUAAGGUGACGACUGCGGGUUCGAGUCCCGUACGGAACG [U7A A40U A43C]: the yeast fitness worked out at 0.656.
As for GUUCCGAUGGAGUCAUGGUAACGCGUCUCCCUCAUAAGGAGAAGACUGCGGGUUCGAGUCCCGUACGGAACG [U7A C11A A14C C34A], the figure is at most 0.5.
Regarding GUUCCGAUGGCGUAAUGGUAACGGGUCUCCCUCCUAAGGAGAAGACUGCGGGUUCGAGUCCCGUACGGUACG [U7A C24G A69U], the yeast fitness was at most 0.5.
For GUUCCGAUGGCGUAAUGGUAACGCGUCUCCCUCCUAAGGAGAAGCCAGCGGGUUCGAGUCCCGUACGAAACG [U7A A45C U47A G68A], the yeast fitness is at most 0.5.
As for GUUCCGAUGGCGUAAUGGUAACGCGUCUCCCUCCUAAGGAGCAGACUGCGGGUUCGAGUCCUGUACGGAACG [U7A A42C C62U], the figure is at most 0.5.
On to GUUCCGAUGGUGUAAUGGUAACGCGUCUCCCUCCUAAGGAGAAGACAGCGGGUUCGAGUCCCGUACGGAACG [U7A C11U U47A], for which the yeast fitness is at most 0.5.
Take GUUCCGAUGGAGUAAUGGUAACGCGUCUCCCUUCUAAGGAGAAGACUGCGGGUUGAAGUCCCGUACGGAACG [U7A C11A C33U C55G G56A]: the yeast fitness amounted to 0.838.
On to GUUCCGAUGGCGUAAUGGUAACGUGUCUCCCUCCUAAGGAGAAGACUGCGGGUUCGAGUCCCGUACGGAACG [U7A C24U], for which the yeast fitness stood at 0.669.
As for GUUCCGAUGGCGUAAUGGUAACGCGUCUCCCUCCUAAGGAGACGACUACGGGUUCGCGUCCCGUACGUAACG [U7A A43C G48A A57C G68U], the figure is at most 0.5; as for GUUCCGAUGGUGUAAUGGUAACGCGUCUCCCUCCUAAGGGGUAGACUGCGGGUUCGAGUCCAGUACGGAACG [U7A C11U A40G A42U C62A], at most 0.5; as for GUUCCGAUGGCGUAAUGGUAACGCGUCUCCCUCCUAAGGAGAAGACUGCGGGUUCGAGUCCCGUGCGGAACG [U7A A65G], 1.03.
